In ChEMBL document CHEMBL3297718, “Ultrasound-assisted one-pot four-component synthesis of novel 2-amino-3-cyanopyridine derivatives bearing 5-imidazopyrazole scaffold and their biological broadcast” (Eur J Med Chem, 2014) one finds MIC, inhibition and Activity data, which are given here for ten molecules.

One series relates to Vibrio cholerae. In words: Antimicrobial activity against Vibrio cholerae MTCC 3906 by broth microdilution method. Type of series: functional. (Broth dilution looks for growth in wells or tubes with falling amounts of substance.)
For series [1], the system named is Mycobacterium tuberculosis. In words: Antitubercular activity against Mycobacterium tuberculosis H37Rv at 250 ug/ml. Type of series: functional.
For the next series, the system named is Candida albicans. In words: Antimicrobial activity against Candida albicans MTCC 227 by broth microdilution method. Type of series: functional. The method in brief:
(§1)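 Broth microdilution following NCCLS. Compounds were diluted in 2% DMSO in water. Fungi were grown in Sabouraud dextrose broth. Inoculum was set to 10⁸ CFU mL⁻¹ by turbidity. A primary serial-dilution screen was followed by a secondary set of lower dilutions for primary actives. Tubes were incubated at 37 °C, with growth noted at 24 and 48 h. MIC was the highest dilution preventing turbidity after spot subculture.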

The subject of the next series is Clostridium tetani. In words: Antimicrobial activity against Clostridium tetani MTCC 449 by broth microdilution method. The format is functional.
The test system of a further series is Salmonella typhi. In words: Antimicrobial activity against Salmonella typhi MTCC 98 by broth microdilution method. The format is functional, Salmonella enterica subsp. enterica serovar Typhi. The conditions noted are these: Salmonella enterica.
The subject of another series is Streptococcus pneumoniae. In words: Antimicrobial activity against Streptococcus pneumoniae MTCC 1936 by broth microdilution method. Type of series: functional.
A further series deals with Escherichia coli. In words: Antimicrobial activity against Escherichia coli MTCC 443 by broth microdilution method. Type of series: functional. An outline of the steps: as §1
In the next series the test system is Bacillus subtilis. In words: Antimicrobial activity against Bacillus subtilis MTCC 441 by broth microdilution method. Type of series: functional. The method in brief: as §1
The test system of the next series is Aspergillus fumigatus. In words: Antimicrobial activity against Aspergillus fumigatus MTCC 3008 by broth microdilution method. The format is functional. The method in brief:
as §1

A short description of series [2]: Antioxidant activity assessed as ferric ion reducing activity using fe3+-TPTZ at 200 mg/ml measured as ascorbic acid per 100 g sample by FRAP assay. The format is physicochemical. An outline of the steps: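 FRAP assay, modified Benzie–Strain. Reagent combined TPTZ in 40 mM HCl, aqueous FeCl₃·6H₂O and acetate buffer at pH 3.6. Sample solution was mixed with 3 mL reagent and incubated 25 min at 37 °C. Fe(II)–TPTZ absorbance was read at 593 nm against an ascorbic acid standard. Results are given as ascorbic equivalents, mmol/100 g compound.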

In series [3] the test system is Mycobacterium tuberculosis. In words: Antitubercular activity against Mycobacterium tuberculosis H37Rv. Type of series: functional. An outline of the steps: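 M. tuberculosis H37Rv was grown on Lowenstein–Jensen medium with compound at a single concentration of 250, and compared against control tubes of medium alone with the organism. Results are given as % inhibition, and the concentration giving complete inhibition of colonies was taken as the active concentration.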

In brackets after ≈: the same amount, converted by molar mass.

`Cc1cn(-c2c(-c3cc(-c4ccc(-c5ccccc5)cc4)nc(N)c3C#N)c(C)nn2-c2ccccc2)cn1`: the MIC against Vibrio cholerae was found to be 100 µg/mL (≈ 197 µM); against Candida albicans, 500 µg/mL (≈ 985 µM); in the series with Clostridium tetani, 250 µg/mL (≈ 493 µM); against Salmonella typhi, 200 µg/mL (≈ 394 µM); in the series with Streptococcus pneumoniae, 125 µg/mL (≈ 246 µM); with Escherichia coli, 250 µg/mL (≈ 493 µM). Also, the MIC is 250 µg/mL (≈ 493 µM) in the series with Bacillus subtilis and 500 µg/mL (≈ 985 µM) in the series with Aspergillus fumigatus. For the same molecule, the inhibition at 250 µg/mL in series [1] came to 23%. In addition, the Activity in series [2] turned out to be 495.9 mmol.
As for `Cc1cn(-c2c(-c3cc(-c4ccc5c(c4)OC(C)(C)O5)nc(N)c3C#N)c(C)nn2-c2ccccc2)cn1`, the MIC with Vibrio cholerae worked out at 500 µg/mL (≈ 993 µM); against Candida albicans, 1000 µg/mL (≈ 1990 µM); in the series with Clostridium tetani, 500 µg/mL (≈ 993 µM); with Salmonella typhi it was 62.5 µg/mL (≈ 124 µM); against Streptococcus pneumoniae it was 500 µg/mL (≈ 993 µM); against Escherichia coli, 125 µg/mL (≈ 248 µM). Also, the MIC in the series with Bacillus subtilis came to 250 µg/mL (≈ 496 µM); against Aspergillus fumigatus it was 1000 µg/mL (≈ 1990 µM). For the same molecule, the inhibition at 250 µg/mL in series [1] stood at 78%. Besides, the Activity in series [2] was found to be 384.91 mmol.
Consider `Cc1cn(-c2c(-c3cc(-c4ccccc4)nc(N)c3C#N)c(C)nn2-c2ccccc2)cn1`, for which the MIC is 200 µg/mL (≈ 463 µM) in the series with Vibrio cholerae; over 1000 µg/mL against Candida albicans; 500 µg/mL (≈ 1160 µM) in the series with Clostridium tetani; 250 µg/mL (≈ 579 µM) against Salmonella typhi; 500 µg/mL (≈ 1160 µM) against Streptococcus pneumoniae; 200 µg/mL (≈ 463 µM) in the series with Escherichia coli. Also, the MIC is 100 µg/mL (≈ 232 µM) against Bacillus subtilis and over 1000 µg/mL in the series on Aspergillus fumigatus. This molecule also registered an inhibition at 250 µg/mL in series [1] of 84%. Moreover, the Activity in [2] came out at 401.81 mmol.
`Cc1cn(-c2c(-c3cc(-c4cccs4)nc(N)c3C#N)c(C)nn2-c2ccccc2)cn1`: the MIC was 100 µg/mL (≈ 229 µM) in the series with Vibrio cholerae; over 1000 µg/mL in the series with Candida albicans; 500 µg/mL (≈ 1140 µM) against Clostridium tetani; 250 µg/mL (≈ 571 µM) against Salmonella typhi; 100 µg/mL (≈ 229 µM) against Streptococcus pneumoniae; 250 µg/mL (≈ 571 µM) in the series with Escherichia coli. The MIC in the series with Bacillus subtilis was 500 µg/mL (≈ 1140 µM); in the series on Aspergillus fumigatus, over 1000 µg/mL. Further, 250 µg/mL produced 23% inhibition in series [1]. Moreover, the Activity in series [2] was determined as 422.3 mmol.
Turning to `Cc1nn(-c2ccccc2)c(-n2ccnc2)c1-c1cc(-c2cc3ccccc3oc2=O)nc(N)c1C#N`, the MIC with Candida albicans is 500 µg/mL (≈ 1030 µM); in the series with Streptococcus pneumoniae, 100 µg/mL (≈ 206 µM); against Escherichia coli, 200 µg/mL (≈ 412 µM); against Bacillus subtilis it was 500 µg/mL (≈ 1030 µM); with Aspergillus fumigatus, 1000 µg/mL (≈ 2060 µM). Also, the Activity in series [2] is 401.22 mmol.
For the molecule `COc1ccc(-c2cc(-c3c(C)nn(-c4ccccc4)c3-n3cnc(C)c3)c(C#N)c(N)n2)cc1`, the MIC with Vibrio cholerae was found to be 62.5 µg/mL (≈ 135 µM); against Candida albicans, 500 µg/mL (≈ 1080 µM); against Clostridium tetani it was 250 µg/mL (≈ 542 µM); in the series with Salmonella typhi, 250 µg/mL (≈ 542 µM); against Streptococcus pneumoniae, 100 µg/mL (≈ 217 µM); against Escherichia coli, 125 µg/mL (≈ 271 µM). The minimum inhibitory concentration (MIC) worked out at 250 µg/mL (≈ 542 µM) in the series with Bacillus subtilis and 1000 µg/mL (≈ 2170 µM) against Aspergillus fumigatus. Moreover, in [1], the inhibition at 250 µg/mL is 56%. For the same molecule, the Activity in [2] amounted to 178.82 mmol.
With `NNC(=O)c1ccncc1` [ISONIAZID], 0.2 µg/mL (≈ 1.46 µM) was the least that counted as inhibitory in [3] (MIC).
Regarding `Cc1nn(-c2ccccc2)c(-n2ccnc2)c1-c1cc(-c2ccc(Br)cc2)nc(N)c1C#N`, the MIC against Vibrio cholerae amounted to 200 µg/mL (≈ 403 µM); against Candida albicans, 500 µg/mL (≈ 1010 µM); against Clostridium tetani it was 200 µg/mL (≈ 403 µM); against Salmonella typhi, 200 µg/mL (≈ 403 µM); in the series with Streptococcus pneumoniae, 200 µg/mL (≈ 403 µM); against Escherichia coli, 100 µg/mL (≈ 201 µM). Further, the MIC against Bacillus subtilis is 200 µg/mL (≈ 403 µM); in the series with Aspergillus fumigatus, 500 µg/mL (≈ 1010 µM). Moreover, in series [1], the inhibition at 250 µg/mL turned out to be 37%. Besides, in series [2], the Activity amounted to 67.63 mmol.
For the molecule `Cc1cn(-c2c(-c3cc(-c4ccc(Br)cc4)nc(N)c3C#N)c(C)nn2-c2ccccc2)cn1`, the MIC against Vibrio cholerae was determined as 250 µg/mL (≈ 490 µM); in the series on Candida albicans, 1000 µg/mL (≈ 1960 µM); against Clostridium tetani, 100 µg/mL (≈ 196 µM); in the series with Salmonella typhi, 500 µg/mL (≈ 980 µM); against Streptococcus pneumoniae, 250 µg/mL (≈ 490 µM); in the series on Escherichia coli, 500 µg/mL (≈ 980 µM). In addition, the MIC against Bacillus subtilis was 62.5 µg/mL (≈ 122 µM); in the series with Aspergillus fumigatus it was over 1000 µg/mL. Also, in [1], the inhibition at 250 µg/mL is 84%. Besides, the Activity in series [2] is listed as 70.61 mmol.
Turning to `Cc1nn(-c2ccccc2)c(-n2ccnc2)c1-c1cc(-c2cccs2)nc(N)c1C#N`, the MIC against Vibrio cholerae is 62.5 µg/mL (≈ 148 µM); in the series with Candida albicans, over 1000 µg/mL; with Clostridium tetani, 200 µg/mL (≈ 472 µM); against Salmonella typhi it was 500 µg/mL (≈ 1180 µM); in the series on Streptococcus pneumoniae it was 100 µg/mL (≈ 236 µM); in the series with Escherichia coli, 500 µg/mL (≈ 1180 µM). The MIC against Bacillus subtilis was 200 µg/mL (≈ 472 µM); with Aspergillus fumigatus, 500 µg/mL (≈ 1180 µM). The same molecule had an inhibition at 250 µg/mL in series [1] of 41%. In addition, the Activity in [2] came out at 205.48 mmol.

Broadly, the MIC is the lowest concentration that inhibits growth of the organism. Low values mean inhibition by little substance, high ones a need for much substance. The inhibition is the percentage by which the read-out fell short of the control. Low readings indicate a weak effect, high ones a strong effect.
